This is an account of results in article PMC5819740 (ACS chemical biology, 2017).

Read-outs that look alike come from different tables or passages of the source.

Data set [1] addresses T1, EcDHFR (Escherichia coli, UniProt P0ABQ4). Put plainly: biochemical. The data set is classed as biochemical. As to conditions: for Inhibition of EcDHFR activity in single-concentration initial screen: 1mM inhibitor (Fig 2A legend).
Data set [2] deals with T1, EcDHFR. It counts as binding. As to conditions: thermal shift at single concentration of 0.5 mM small molecule, 5μM EcDHFR.
Data set [3] has as its target T1, EcDHFR. It counts as biochemical. As to conditions: lower substrate, global non-linear fits.
In data set [4] the target is T1, EcDHFR. The note with it: cited from earlier work.
A further data set addresses EcDHFR L28R mutant. The data set is described as follows: DHFR inhibition assay on drug-resistant single mutant. The data set is classed as biochemical, Escherichia coli. The note with it: L28R mutant vs wild-type. The procedure, abridged:
(§1)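 Purified recombinant E. coli DHFR (wild-type, or L28R, A26T/L28R, P21L/L28R mutants) in 100mM HEPES pH 7.3 at ~22 °C with 60 μM NADPH, 50 μM H2F and varied test compound; wild-type enzyme at 16.7nM. Reactions were enzyme-started, and NADPH consumption was followed at 340 nm for 100 s (initial rates, <5% product), corrected for non-enzymatic NADPH loss. Run in duplicate; IC50 fitted to y = 100%/[1+(I/IC50)].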

Another data set has as its target EcDHFR A26T/L28R mutant. Put plainly: DHFR inhibition assay on drug-resistant double mutant. The data set is classed as biochemical, Escherichia coli. As to conditions: A26T/L28R mutant vs wild-type. In short, it runs like this: as §1
The target of another data set is EcDHFR P21L/L28R mutant. The data set is described as above. As to conditions: P21L/L28R mutant vs wild-type. It counts as biochemical, Escherichia coli. In short, it runs like this:
as §1

Data set [5] in a line: Insolubility limit in growth assay medium. As to conditions: 30 °C, aqueous buffer, kinetic from dmso stock.
Another data set concerns Escherichia coli. As to conditions: read-out: estimated IC50 (antibacterial activity); cited from earlier work.
A further data set concerns E. coli cultures. The data set is described as follows: Rescue of growth by metabolic complement folAmix. It counts as cell-based. The note with it: M9-media supplemented with folAmix; different resveratrol concentrations.
For data set [6], the system named is E. coli strain with chromosomal folA replaced by mutant L28R. The note with it: cited from earlier work.
Where [7] appears, read: 60μM NADPH, 50μM H2F, 100mM HEPES pH 7.3, 16.7nM EcDHFR, ± S.E.
[8] abbreviates: substrate H2F, saturating NADPH.

T1 sequence (P0ABQ4 whole entry): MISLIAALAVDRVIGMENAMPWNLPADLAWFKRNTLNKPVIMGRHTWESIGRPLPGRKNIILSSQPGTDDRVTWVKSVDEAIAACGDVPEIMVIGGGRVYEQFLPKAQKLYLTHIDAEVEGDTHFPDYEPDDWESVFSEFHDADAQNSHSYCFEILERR

As to `O=S(=O)(O)c1cc(N=C=S)ccc1C=Cc1ccc(N=C=S)cc1S(=O)(=O)O` [DIDS], the midpoint of inhibition on EcDHFR [1] (setting [7]), the IC50, lay at 51 ± 1.7 µM. Further, the “Inhibition of EcDHFR activity in single-concentration initial screen” value (shortened to “Inhibition of EcDHFR activity”) on EcDHFR [1] is listed as “showed inhibition”.
For `O=[N+]([O-])c1ccc(/C=C/c2ccc([N+](=O)[O-])cc2S(=O)(=O)O)c(S(=O)(=O)O)c1` [DNDS, dinitro disulfonic acid], the ΔTm on EcDHFR [2] amounted to 1.9 °C. The IC50 against EcDHFR [1] (setting [7]) came to 45.3 ± 10.1 µM. Moreover, the “Inhibition of EcDHFR activity” value on EcDHFR [1] is “showed inhibition”.
In turn, `Nc1ccc(C=Cc2ccc(N)cc2S(=O)(=O)O)c(S(=O)(=O)O)c1` [flavonic acid] showed a αKi on EcDHFR [3] (setting [8]) of 76.25 ± 6.82 µM. Besides, half-maximal inhibition on EcDHFR [1] (setting [7]) (IC50) required 36.7 ± 3.1 µM. Moreover, the “Inhibition of EcDHFR activity” value at EcDHFR [1] is “showed inhibition”.
For `COc1ccc(CC(=O)c2ccc(O)cc2O)cc1` [ononetin], the “Binding to EcDHFR by DSF” value at EcDHFR [4] is reported as “showed binding to EcDHFR”. Besides, the “IC50 curve compared with wild-type enzyme” value against EcDHFR L28R mutant, on EcDHFR A26T/L28R mutant and against EcDHFR P21L/L28R mutant was “superimposable” throughout. The “Inhibition Mechanism” value at EcDHFR [3] (NADPH titrated at saturating H2F) is given as “uncompetitive inhibition”. The αKi at EcDHFR [3] (setting [8]) is 111.2 ± 12.37 µM; at EcDHFR [3] (substrate NADPH, saturating H2F), 113.2 ± 13.1 µM. The compound also yielded a half-inhibitory concentration (IC50) at EcDHFR [1] of 83.4 ± 1.1 µM. At EcDHFR [1], the affinity, expressed as Ki, was 83.4 µM. At EcDHFR [1], the “Inhibition of EcDHFR activity” value was “inhibits the enzyme”.
The compound `Oc1cc(O)cc(/C=C/c2ccc(O)cc2O)c1` [oxyresveratrol] showed a solubility in data set [5] of at most 250 µM.
On to `Oc1ccc(/C=C/c2cc(O)cc(O)c2)cc1` [resveratrol], for which the IC50 with Escherichia coli was 250 µM; against EcDHFR [1], 95.7 ± 3 µM. The “IC50 curve compared with wild-type enzyme” value against EcDHFR L28R mutant, on EcDHFR A26T/L28R mutant and at EcDHFR P21L/L28R mutant was “superimposable” each time. This compound had a αKi at EcDHFR [3] (setting [8]) of 88.30 ± 6.02 µM. The same compound gave a Ki on EcDHFR [1] of 95.7 µM. The “Inhibition of EcDHFR activity” value at EcDHFR [1] is listed as “showed inhibition”. Further, the solubility in data set [5] is at most 250 µM. The “Effect of folAmix on growth of inhibited cells” value in the data set on E. coli cultures was “fully restores growth”.
Turning to `COc1cc(Cc2cnc(N)nc2N)cc(OC)c1OC` [trimethoprim], the “Increase in resistance conferred by L28R variant” value in data set [6] is recorded as “approximately 50 fold”.

Broadly, the IC50 is the concentration needed to halve the response being measured. As a reminder, the ΔTm is the change in melting temperature against a reference sample. Broadly, the Ki is the equilibrium dissociation constant of an inhibitor or competing ligand from its target. A lower Ki goes with tighter binding. By solubility is commonly meant how much of the substance goes into solution per volume. A higher solubility goes with a readily soluble substance.
